From ChEMBL document CHEMBL1955811, “Inhibition of colony-stimulating-factor-1 signaling in vivo with the orally bioavailable cFMS kinase inhibitor GW2580” (Proc Natl Acad Sci U S A, 2005)
pIC50: −log10 of the molar value. The source made the active and inactive calls. The rule behind the calls is not given here.

Experiments:
[1] = biological target: Protein kinase C alpha type (Homo sapiens, UniProt P17252); experiment: Inhibition of human PKCa catalytic domain after by scintillation counting
Method in brief: (§1)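 Catalytic domains of the human kinases were expressed, isolated and assayed with ATP and the appropriate substrate. Compound was tested as a 10- to 12-point dose-response up to a maximal 20 μM.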

[2] = biological target: T1, Protein kinase C zeta type (Homo sapiens, UniProt Q05513); experiment: Inhibition of human His-tagged PKCz using biotin-(amino hexanoic acid)-FKLKRKGSFKKFA-CONH2 as substrate after 40 mins by scintillation proximity assay; method in brief: as §1
T1 sequence (Q05513 whole entry): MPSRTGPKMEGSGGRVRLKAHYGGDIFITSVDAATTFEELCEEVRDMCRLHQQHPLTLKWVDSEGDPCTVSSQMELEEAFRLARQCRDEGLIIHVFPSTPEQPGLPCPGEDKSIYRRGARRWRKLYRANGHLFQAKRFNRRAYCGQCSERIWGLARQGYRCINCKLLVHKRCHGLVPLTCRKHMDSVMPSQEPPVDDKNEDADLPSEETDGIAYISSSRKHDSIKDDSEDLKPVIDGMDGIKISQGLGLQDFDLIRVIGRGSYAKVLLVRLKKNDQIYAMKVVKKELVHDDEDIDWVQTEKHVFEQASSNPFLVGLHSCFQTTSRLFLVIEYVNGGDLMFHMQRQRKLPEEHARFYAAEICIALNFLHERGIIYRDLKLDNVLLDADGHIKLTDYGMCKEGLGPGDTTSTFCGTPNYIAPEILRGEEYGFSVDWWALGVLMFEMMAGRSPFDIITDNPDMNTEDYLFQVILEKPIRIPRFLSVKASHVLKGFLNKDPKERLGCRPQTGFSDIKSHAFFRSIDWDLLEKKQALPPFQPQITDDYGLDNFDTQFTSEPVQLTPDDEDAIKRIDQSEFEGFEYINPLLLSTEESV

[3] = tested on: Monocyte; experiment: Growth inhibition of CSF-1-stimulated freshly isolated human monocytes after 3 days by spectrophotometry; format: functional, cell-based; details: 120 h, in the assay text read “after 5 days” for “after 3 days”
Method in brief: (§2)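 Cells cultured so that added serum or growth factor gave linear growth. Compound tested as a 10- to 12-point dose-response with a top concentration of 20 μM.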

[4] = tested on: HUVEC; experiment: Growth inhibition of bFGF-stimulated HUVEC after 3 days by spectrophotometry; format: cell-based; details: Homo sapiens, 72 h; method in brief: as §2
[5] = Growth inhibition of serum-stimulated human MDA231 cells after 3 days by spectrophotometry; format: functional, cell-based; details: MDA-MB-231, 72 h; method in brief: as §2
[6] = tested on: A549; experiment: Growth inhibition of serum-stimulated human A549 cells after 3 days by spectrophotometry; format: functional, cell-based; details: A549, 72 h; method in brief: as §2
[7] = tested on: Monocyte; experiment: Inhibition of CSF-1-stimulated growth of freshly isolated human monocytes at 1 uM preincubated for 30 mins before inducer addition measured after 5 days by WST-1 method; format: functional; details: read-out: GI
[8] = tested on: Monocyte; experiment: Inhibition of GMCSF-stimulated growth of freshly isolated human monocytes at 1 uM preincubated for 30 mins before inducer addition measured after 5 days by WST-1 method; format: functional; details: read-out: GI
[9] = tested on: PBMC; experiment: Effect on LPS-induced TNF production in human PBMC at 0.03906 to 20 uM preincubated for 30 mins before LPS stimulation measured after 20 hrs by ELISA; format: functional, cell-based
[10] = tested on: PBMC; experiment: Effect on LPS-induced PGE2 production in human PBMC at 0.03906 to 20 uM preincubated for 30 mins before LPS stimulation measured after 20 hrs by ELISA; format: functional, cell-based
[11] = tested on: Monocyte; experiment: Effect on LPS-induced PGE2 production in human monocytes at 0.03906 to 20 uM preincubated for 30 mins before LPS stimulation measured after 20 hrs by ELISA; format: functional, cell-based
[12] = tested on: Macrophage; experiment: Effect on LPS-induced TNF production in CSF-1-stimulated human macrophages at 0.03906 to 20 uM preincubated for 30 mins before LPS stimulation measured after 20 hrs by ELISA; format: functional, cell-based
[13] = tested on: Macrophage; experiment: Effect on LPS-induced PGE2 production in CSF-1-stimulated human macrophages at 0.03906 to 20 uM preincubated for 30 mins before LPS stimulation measured after 20 hrs by ELISA; format: functional, cell-based
[14] = tested on: Osteoclast; experiment: Inhibition of human osteoclast attachment to plastic surface assessed cells per cm2 of plastic at 1 uM after 3 days by immunocytochemistry (reference value: 9723 +/- 1380 cells/cm2 of plastic); format: functional
Method in brief: (§3)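 Human PBMCs from a healthy volunteer (5 × 10^5 cells in MEM/10% FCS) were seeded on plastic coverslips with RANKL and CSF-1 (30 ng/ml each) for 10 days, with medium changed every 3 days. Compound was added on day 10 (0.1% DMSO final). On day 13, total cells on the coverslips were counted by immunocytochemistry. Data are mean ± SEM.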

[15] = tested on: Osteoclast; experiment: Inhibition of human osteoclast degradation of bone assessed as reduction in 23C6(+) cells with more than 3 nuclei per cm2 of bone at 1 uM after 3 days by immunocytochemistry (reference value: 854 +/- 122 cells/cm2 of bone); format: functional
[16] = tested on: Osteoclast; experiment: Inhibition of human osteoclast degradation of bone assessed as reduction in actin ring formation per cm2 of bone at 1 uM after 3 days by immunocytochemistry (reference value: 1546 +/- 232 /cm2 of bone); format: functional
[17] = tested on: Osteoclast; experiment: Inhibition of human osteoclast attachment to plastic surface assessed cells per cm2 of plastic at 3 uM after 3 days by immunocytochemistry (reference value: 9723 +/- 1380 cells/cm2 of plastic); format: functional; method in brief: as §3
[18] = Protein binding in cell-culture media with mouse plasma at 3 uM; format: ADME, cell-free; details: read-out: PB (converted)
Method in brief: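 Compound at 3 μM was added to triplicate samples and incubated 1 h at 37°C. Samples were centrifuged through a 30,000-MW filter (1,500 × g, 15 min, 4°C). Percent bound was calculated from compound concentrations in the filtrate and retentate.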

[19] = tested on: Mus musculus; experiment: Inhibition of LPS-stimulated IL-6 production in mouse at 40 mg/kg, po administered 4.5 hr before LPS challenge measured […] after LPS challenge; format: functional
[20] = tested on: Mus musculus; experiment: Inhibition of LPS-stimulated IL-6 production in CSF-1 primed mouse at 40 mg/kg, po administered 0.5 hr before LPS challenge post CSF-1 priming measured […] after LPS challenge; format: functional
[21] = tested on: Mus musculus; experiment: Inhibition of LPS-stimulated IL-6 production in CSF-1 primed mouse at 40 mg/kg, po administered 4.5 hr before LPS challenge and CSF-1 priming measured […] after LPS challenge; format: functional
[22] = tested on: Mus musculus; experiment: Toxicity in mouse M-NFS-60 cells allografted CD-1 nude mouse assessed as effect on body weight at 20 to 80 mg/kg, po BID starting 1 hr before challenge for 4 days; format: organism-based; parameters: dose 20-80 mg/kg, route oral; details: in vivo
Method in brief: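 Female CD-1 nude mice (22-26 g) received 1 × 10^7 M-NFS-60 cells in PBS i.p. Oral dosing b.i.d. in 0.5% HPMC/0.1% Tween 80 began 1 h before cell injection. Body weight was taken at kill on day 4.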

[23] = tested on: Mus musculus; experiment: Increase in LPS-stimulated IL-6 production in mouse at 40 mg/kg, po administered 4.5 hr before LPS challenge measured […] after LPS challenge

Question: With `COc1ccc(COc2ccc(Cc3cnc(N)nc3N)cc2OC)cc1` [GW632580X] as the molecule, how does the pIC50 [1] read?
Answer: Its pIC50 is less than 4.89.

Question: What about the pIC50 [2] of the same molecule?
Answer: The pIC50 was less than 4.62.

Question: And the pIC50 [3]?
Answer: The pIC50 was 6.33.

Question: What about the pIC50 [4] of the same molecule?
Answer: Its pIC50 is less than 5.00.

Question: And the pIC50 [5]?
Answer: Its pIC50 is less than 4.52.

Question: What about the pIC50 [6] of the same molecule?
Answer: The pIC50 was less than 4.52.

Question: What about the inhibition of growth at 1 µM [7] of the same molecule?
Answer: Its inhibition of growth at 1 µM is 100%.

Question: And the inhibition of growth at 1 µM [8]?
Answer: Its inhibition of growth at 1 µM is 80%.

Question: And the Activity [9]?
Answer: The Activity was “inactive”.

Question: And the Activity [10]?
Answer: The Activity was “inactive”.

Question: And the Activity [11]?
Answer: Its Activity is “inactive”.

Question: What about the Activity [12] of the same molecule?
Answer: The Activity was “inactive”.

Question: What about the Activity [13] of the same molecule?
Answer: Its Activity is “inactive”.

Question: What about the Activity [14] of the same molecule?
Answer: Its Activity is 2984 /cm2.

Question: What about the Activity [15] of the same molecule?
Answer: The Activity was 244 /cm2.

Question: And the Activity [16]?
Answer: The Activity was 479 /cm2.

Question: And the Activity [17]?
Answer: The Activity was 3369 /cm2.

Question: And the fraction unbound at 3 µM [18]?
Answer: The fraction unbound at 3 µM was 0.07.

Question: What about the inhibition in vivo at 40 mg/kg [19] of the same molecule?
Answer: The inhibition in vivo at 40 mg/kg was -28%.

Question: And the inhibition in vivo at 40 mg/kg [20]?
Answer: Its inhibition in vivo at 40 mg/kg is -6%.

Question: And the inhibition in vivo at 40 mg/kg [21]?
Answer: The inhibition in vivo at 40 mg/kg was 49%.

Question: And the Activity [22]?
Answer: The Activity was “Non-toxic”.

Question: What about the Activity [23] of the same molecule?
Answer: The Activity was “Active”.
